Series [1] can be described thus: Kinetic solubility of the compound in pION buffer at pH 7.4 measured after 18 hrs. The series is classed as physicochemical. Conditions: read-out: Kinetic_solubility.
The target of series [2] is Diacylglycerol O-acyltransferase 1 (Homo sapiens) (UniProt O75907). Kind of series: Inhibition of recombinant human DGAT1 expressed in baculovirus infected Sf9 insect microsomal membranes at 10 uM using C10-DAG and C10-CoA as substrate pretreated for 15 mins followed by substrate addition measured after 60 mins by CPM dye based fluorescence assay relative to control.
Series [3] relates to Salmonella typhimurium. The series can be described thus: Mutagenicity in Salmonella typhimurium TA1535 in presence of S9 fraction by Ames test. The series is classed as toxicity, organism-based. To be noted: salmonella enterica subsp. enterica serovar typhimurium. For orientation: The Ames test uses bacterial strains that need an amino acid and regain growth without it when mutated back.

Series [4] has as its system Salmonella typhimurium. The series can be described thus: Mutagenicity in Salmonella typhimurium TA1537 in presence of S9 fraction by Ames test. The series is classed as toxicity, organism-based. To be noted: salmonella enterica subsp. enterica serovar typhimurium.
For series [5], the system named is Salmonella typhimurium. The series can be described thus: Mutagenicity in Salmonella typhimurium TA98 in presence of S9 fraction by Ames test. The series is classed as toxicity, organism-based. To be noted: salmonella enterica subsp. enterica serovar typhimurium.
The subject of series [6] is Salmonella typhimurium. The series can be described thus: Mutagenicity in Salmonella typhimurium TA100 in presence of S9 fraction by Ames test. The format is toxicity, organism-based. Conditions: salmonella enterica subsp. enterica serovar typhimurium.
The test system of series [7] is Escherichia coli. The series can be described thus: Mutagenicity in Escherichia coli WP2uvrA in presence of S9 fraction by Ames test. The series is classed as toxicity, organism-based.
The subject of series [8] is Salmonella typhimurium. The series can be described thus: Mutagenicity in Salmonella typhimurium TA1535 in absence of S9 fraction by Ames test. Conditions: salmonella enterica subsp. enterica serovar typhimurium. The series is classed as toxicity, organism-based.
The test system of series [9] is Salmonella typhimurium. Kind of series: Mutagenicity in Salmonella typhimurium TA1537 in absence of S9 fraction by Ames test. Conditions: salmonella enterica subsp. enterica serovar typhimurium. The format is toxicity, organism-based.
Series [10] relates to Salmonella typhimurium. Kind of series: Mutagenicity in Salmonella typhimurium TA98 in absence of S9 fraction by Ames test. The format is toxicity, organism-based. To be noted: salmonella enterica subsp. enterica serovar typhimurium.
Series [11] deals with Salmonella typhimurium. Kind of series: Mutagenicity in Salmonella typhimurium TA100 in absence of S9 fraction by Ames test. The format is toxicity, organism-based. Conditions: salmonella enterica subsp. enterica serovar typhimurium.
Series [12] relates to Escherichia coli. The series can be described thus: Mutagenicity in Escherichia coli WP2uvrA in absence of S9 fraction by Ames test. The format is toxicity, organism-based.
In series [13] the target is T1, Diacylglycerol O-acyltransferase 1 (Mus musculus) (UniProt Q9Z2A7).
T1 sequence (whole entry): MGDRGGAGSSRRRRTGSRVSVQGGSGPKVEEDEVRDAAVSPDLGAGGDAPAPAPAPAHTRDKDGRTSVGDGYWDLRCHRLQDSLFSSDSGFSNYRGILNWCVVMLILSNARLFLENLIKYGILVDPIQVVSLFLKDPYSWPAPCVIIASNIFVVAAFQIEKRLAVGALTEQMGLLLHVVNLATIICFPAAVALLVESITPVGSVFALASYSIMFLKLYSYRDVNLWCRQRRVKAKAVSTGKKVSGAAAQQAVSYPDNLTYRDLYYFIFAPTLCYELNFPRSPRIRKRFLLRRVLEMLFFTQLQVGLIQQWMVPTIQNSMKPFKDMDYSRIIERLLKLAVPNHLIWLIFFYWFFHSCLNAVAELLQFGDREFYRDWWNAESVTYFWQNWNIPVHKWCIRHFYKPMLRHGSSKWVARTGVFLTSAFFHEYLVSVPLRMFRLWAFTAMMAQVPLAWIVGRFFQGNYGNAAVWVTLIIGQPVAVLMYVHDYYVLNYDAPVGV
Kind of series: Inhibition of DGAT1 in mouse C2C12 cells at 300 nM using [14C] oleic acid as substrate measured after 20 mins by phosphorimaging method relative to control. The series is classed as cell-based.

Series [14] in a line: Plasma clearance in C57BL/6J mouse at 2.2 mg/kg, iv or 2.7 mg/kg, po. The format is ADME, organism-based. The method in brief:
(§1)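 Male animals, n = 3 per species: C57BL/6J mouse at 2.2 mg/kg IV and 2.7 mg/kg PO; Sprague–Dawley rat at 1 mg/kg IV and 2 mg/kg PO; Beagle dog at 1.8 mg/kg IV and 5.3 mg/kg PO. Plasma clearance, Vss, IV half-life and oral %F were derived from the plasma profiles.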

The nature of series [15]: Volume of distribution at steady state in C57BL/6J mouse at 2.2 mg/kg, iv or 2.7 mg/kg, po. The series is classed as ADME, organism-based. Conditions: in vivo, read-out: Vdss. The method in brief:
(§2)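 Male animals, n = 3 per species. Each was given a single intravenous dose and a separate oral dose, at the species-specific levels in the line. Plasma clearance, steady-state volume of distribution, IV half-life and oral bioavailability were derived from these studies.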

Series [16] in a line: Half life in C57BL/6J mouse at 2.2 mg/kg, iv. The series is classed as ADME, organism-based. To be noted: in vivo. The method in brief:
as §1

Series [17] is described as follows: Oral bioavailability in C57BL/6J mouse at 2.7 mg/kg. The series is classed as ADME, organism-based. Conditions: in vivo. The method in brief: as §1
Series [18] in a line: Plasma clearance in Sprague-Dawley rat at 1 mg/kg, iv or 2 mg/kg, po. The format is ADME, organism-based. The method in brief:
as §1

Series [19] can be described thus: Volume of distribution at steady state in Sprague-Dawley rat at 1 mg/kg, iv or 2 mg/kg, po. The series is classed as ADME, organism-based. To be noted: in vivo, read-out: Vdss. The method in brief: as §2
A short description of series [20]: Half life in Sprague-Dawley rat at 1 mg/kg, iv. Conditions: in vivo. The series is classed as ADME, organism-based. The method in brief:
as §1

Series [21] is described as follows: Oral bioavailability in Sprague-Dawley rat at 2 mg/kg. To be noted: in vivo. The series is classed as ADME, organism-based. The method in brief:
as §1

A short description of series [22]: Plasma clearance in Beagle dog at 1.8 mg/kg, iv or 5.3 mg/kg, po. The format is ADME, organism-based, Canis lupus familiaris. The method in brief: as §1
Series [23] in a line: Volume of distribution at steady state in Beagle dog at 1.8 mg/kg, iv or 5.3 mg/kg, po. The series is classed as ADME, organism-based, Canis lupus familiaris. Conditions: in vivo, read-out: Vdss. The method in brief: as §2
Series [24] in a line: Half life in Beagle dog at 1.8 mg/kg, iv. The format is ADME, organism-based, Canis lupus familiaris. Conditions: in vivo. The method in brief:
as §1

Series [25] in a line: Oral bioavailability in Beagle dog at 5.3 mg/kg. The format is ADME, organism-based, Canis lupus familiaris. Conditions: in vivo. The method in brief:
as §1

In series [26] the test system is Mus musculus. The series can be described thus: In vivo inhibition of DGAT1 in corn oil-induced Swiss albino mouse hypertriglyceridemia model assessed as reduction in plasma triglyceride level at 0.03 mg/kg, po pretreated for 30 mins followed by coil oil challenge measured after 2.5 hrs relative to control. The format is functional. The method in brief:
(§3)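 Male Swiss Albino mice were fasted overnight, then dosed orally at 0.03, 0.1, 0.3, 1, 3 or 10 mg/kg. Thirty minutes later they received an oral corn oil bolus of 5 mL/kg.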

The subject of series [27] is Mus musculus. Kind of series: In vivo inhibition of DGAT1 in corn oil-induced Swiss albino mouse hypertriglyceridemia model assessed as reduction in plasma triglyceride level at 0.1 mg/kg, po pretreated for 30 mins followed by coil oil challenge measured after 2.5 hrs relative to control. The format is functional. The method in brief:
as §3

Series [28] deals with Mus musculus. The series can be described thus: In vivo inhibition of DGAT1 in corn oil-induced Swiss albino mouse hypertriglyceridemia model assessed as reduction in plasma triglyceride level at 0.3 mg/kg, po pretreated for 30 mins followed by coil oil challenge measured after 2.5 hrs relative to control. The format is functional. The method in brief:
as §3

Series [29] concerns Mus musculus. The series can be described thus: In vivo inhibition of DGAT1 in corn oil-induced Swiss albino mouse hypertriglyceridemia model assessed as reduction in plasma triglyceride level at 1 mg/kg, po pretreated for 30 mins followed by coil oil challenge measured after 2.5 hrs relative to control. The series is classed as functional. The method in brief: as §3
For series [30], the system named is Mus musculus. Kind of series: In vivo inhibition of DGAT1 in corn oil-induced Swiss albino mouse hypertriglyceridemia model assessed as reduction in plasma triglyceride level at 3 mg/kg, po pretreated for 30 mins followed by coil oil challenge measured after 2.5 hrs relative to control. The series is classed as functional. The method in brief: as §3
Series [31] has as its system Mus musculus. Kind of series: In vivo inhibition of DGAT1 in corn oil-induced Swiss albino mouse hypertriglyceridemia model assessed as reduction in plasma triglyceride level at 10 mg/kg, po pretreated for 30 mins followed by coil oil challenge measured after 2.5 hrs relative to control. The series is classed as functional. The method in brief:
as §3

For series [32], the species on record is Mus musculus. The series can be described thus: animal or person. To be noted: Swiss, po.

The structures appear in SMILES notation. In brackets after ≈: the same amount, converted by molar mass.

One may read the inhibition as how much of the control response was suppressed. As a reminder, the half-life is the time needed for the level to fall by half in the phase considered. Low values mean fast loss, high ones slow loss. As usually defined, the inhibition in vivo is the relative decrease from the control value, in per cent. A word on the ED50: it is the midpoint of the dose-response relation. A lower ED50 goes with an effect at a small dose.

Sequence of Diacylglycerol O-acyltransferase 1 (Homo sapiens) (O75907 whole entry): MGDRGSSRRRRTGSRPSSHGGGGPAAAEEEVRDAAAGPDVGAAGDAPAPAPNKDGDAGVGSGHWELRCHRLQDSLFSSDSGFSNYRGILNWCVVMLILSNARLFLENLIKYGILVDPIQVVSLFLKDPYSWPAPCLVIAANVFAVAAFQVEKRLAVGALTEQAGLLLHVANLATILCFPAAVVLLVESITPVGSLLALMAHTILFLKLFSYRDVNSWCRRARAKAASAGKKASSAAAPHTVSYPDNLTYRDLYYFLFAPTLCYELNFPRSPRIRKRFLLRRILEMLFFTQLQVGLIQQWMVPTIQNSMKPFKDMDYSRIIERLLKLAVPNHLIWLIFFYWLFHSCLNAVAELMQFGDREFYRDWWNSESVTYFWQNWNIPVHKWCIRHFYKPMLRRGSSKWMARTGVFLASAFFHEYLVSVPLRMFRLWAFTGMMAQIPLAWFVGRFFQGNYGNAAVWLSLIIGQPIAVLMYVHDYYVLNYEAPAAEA

`O=C(O)CC1(F)CCc2cc(-c3ccc(NC(=O)Nc4ccccc4)cc3)ccc2C1=O` (centres undefined): in series [1], the solubility kinetic at 18 h came out at 31 µg/mL (≈ 71.7 µM). Further, the inhibition in series [2] was determined as 84%.
Regarding `CCC1(CC(=O)O)CCc2cc(-c3ccc(N)cc3)ccc2C1=O` (centres undefined), the Activity result in the series with Salmonella typhimurium [3], with Salmonella typhimurium [4], in the series with Salmonella typhimurium [5], with Salmonella typhimurium [6], in the series on Escherichia coli [7] and with Salmonella typhimurium [8] was “Toxic” in each case. The Activity entry in the series on Salmonella typhimurium [9], in the series with Salmonella typhimurium [10], in the series on Salmonella typhimurium [11] and with Escherichia coli [12] was “Toxic” throughout.
Take `CC[C@@]1(CC(=O)O)CCc2cc(-c3ccc(NC(=O)Nc4cccc(C(F)(F)F)c4)cc3)ccc2C1=O`: the solubility kinetic at 18 h in [1] was 78 µg/mL (≈ 153 µM). The inhibition in series [13] was determined as 75%. The clearance was determined as 42.3 mL/min/kg in series [14], 6.3 mL/min/kg in [18] and 4.6 mL/min/kg in series [22]. The Vd in series [15] came out at 2.4 L/kg; in series [19], 1 L/kg; in series [23], 0.6 L/kg. Moreover, the figures for the half-life in series [16], in series [20] and in series [24] were 2.6 h, 3.9 h and 4.6 h, respectively. The figures for the bioavailability in series [17], in [21] and in series [25] were 54%, 87% and 149%, respectively. Further, in the series with Mus musculus [26], the inhibition in vivo at 0.03 mg/kg came out at 19%. Besides, the inhibition in vivo at 0.1 mg/kg with Mus musculus [27] was determined as 33%. The inhibition in vivo at 0.3 mg/kg in the series with Mus musculus [28] stood at 60%. Further, the inhibition in vivo at 1 mg/kg with Mus musculus [29] came out at 71%. Moreover, the inhibition in vivo at 3 mg/kg in the series on Mus musculus [30] was 91%. For the same compound, in the series on Mus musculus [31], the inhibition in vivo at 10 mg/kg was found to be 99%. Moreover, the Activity result in the series with Salmonella typhimurium [3], with Salmonella typhimurium [4], in the series with Salmonella typhimurium [5], in the series with Salmonella typhimurium [6], in the series with Escherichia coli [7] and in the series on Salmonella typhimurium [8] was “Non-Toxic” in each case. For the same compound, the Activity result in the series with Salmonella typhimurium [9], with Salmonella typhimurium [10], in the series on Salmonella typhimurium [11] and with Escherichia coli [12] was “Non-Toxic” each time. This compound also had an ED50 in the series filed under Mus musculus [32] of 0.23 mg/kg.
Regarding `Nc1ncnc2c1C(=O)N(c1ccc([C@H]3CC[C@H](CC(=O)O)CC3)cc1)CCO2` [PF-04620110], the inhibition in vivo at 0.3 mg/kg in the series on Mus musculus [28] was found to be 94%.

The record behind these values is ChEMBL document CHEMBL4138301, “Discovery of Tetralones as Potent and Selective Inhibitors of Acyl-CoA:Diacylglycerol Acyltransferase 1” (ACS Med Chem Lett, 2018).
